# Rows were chosen to be rich in hits. Some 2.3% of all compounds tested hit in one or more screens of this group.
# core dimer inh = inhibitors of HCV core protein dimerization, primary screen, biochemical, TR-FRET, high-throughput; TR-FRET GST/Flag-core106 dimerization, 1536-well; inhibition, % at 5 µM; actives 0.33% (n = 300,000); AID 1899, 2009;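 active means inhibition above the mean of all tested compounds plus 3 SD, set per screening campaign, cut at about 45% in these data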
#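 test system = GST/Flag-tagged HCV core106 proteins | probe or stimulus = Eu donor and XL665 acceptor anti-tag antibodies | times = compound-protein-antibody incubation 4 h at 22.5 °C | signal = TR-FRET, excitation 340 nm, emission 617 and 671 nm | measure = percent inhibition of core106 dimerization signal | controls = wells lacking GST-core106 and wells with excess unlabelled core106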
# NS3 helicase inh = inhibitors of HCV NS3 helicase, primary screen, biochemical, Cy5 molecular beacon fluorescence. Hepatitis C virus NS3 helicase. NS3 helicase DNA unwinding. inhibition, % at 10.9 µM. actives 0.56% (n = 290,000). AID 1800, 2009;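 active means inhibition above the mean of all tested compounds plus 3 SD, set per campaign, cut at about 35% in these data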;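 further: 0% = DMSO wells and 100% = thioflavine S control wells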
#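 Test system: hepatitis C virus NS3 helicase domain fragment enzyme. Also added: annealed dual-labelled DNA beacon duplex, ATP-started. Timing: 60 min unwinding reaction at 25 °C after ATP addition. Technique: Cy5 fluorescence. Measure: % inhibition of unwinding.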
# EBV gp42 block = Epstein-Barr virus gp42 inhibitors, primary screen, biochemical, uHTS, fluorescence polarization | Fluorescence polarization binding assay, mP read-out | inhibition, % (tested at 21.74 µM) | actives 0.42% (n = 220,000) | AID 1085, 2008; in the data active means inhibition above about 50%
# Target sequence (Q1HVG2 whole entry, looked up): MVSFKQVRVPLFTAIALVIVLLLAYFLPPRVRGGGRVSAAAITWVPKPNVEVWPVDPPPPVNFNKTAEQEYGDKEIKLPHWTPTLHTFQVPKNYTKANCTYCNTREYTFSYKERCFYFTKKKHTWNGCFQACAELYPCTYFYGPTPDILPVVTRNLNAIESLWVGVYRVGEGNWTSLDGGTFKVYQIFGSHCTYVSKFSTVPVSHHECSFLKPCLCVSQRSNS
# GPR7 antag = GPR7 receptor antagonists, primary screen, cell-based, fluorescence, single concentration; Neuropeptides B/W receptor type 1 (Homo sapiens), P48145; GPR7-expressing cells, fluorescence antagonist assay; inhibition, % at 4.4 µM; actives 1.1% (n = 290,000); AID 1861, 2009; in the data active means inhibition above about 16%, passing the limit was not always enough;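 further: cells stimulated with the agonist NPW; 0% = agonist with vehicle and 100% = vehicle without agonist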
# Target sequence (P48145 whole entry, looked up): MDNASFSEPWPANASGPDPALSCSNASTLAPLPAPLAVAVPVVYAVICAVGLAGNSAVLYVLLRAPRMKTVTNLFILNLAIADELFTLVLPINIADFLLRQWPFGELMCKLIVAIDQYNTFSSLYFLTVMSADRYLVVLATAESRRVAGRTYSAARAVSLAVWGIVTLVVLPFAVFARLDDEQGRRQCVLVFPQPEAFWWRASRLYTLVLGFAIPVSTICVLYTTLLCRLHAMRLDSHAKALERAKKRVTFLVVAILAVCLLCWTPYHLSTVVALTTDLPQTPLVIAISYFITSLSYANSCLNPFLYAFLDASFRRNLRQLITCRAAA
# ZTA DNA inh = counter-screen for EBNA-1 inhibitors: inhibitors of Epstein-Barr virus ZTA; actives 0.15% (n = 320,000); inhibition, % at 11 µM; ZTA-DNA binding, fluorescence polarization; P03206; in the data active means inhibition above about 33%
# EBNA-1 inhibitor = EBNA-1 DNA-binding inhibitors, primary screen, biochemical, fluorescence polarization; AID 1950, 2009; actives 0.34% (n = 300,000); inhibition, % at 14.8 µM; in the data active means inhibition above about 28%
# Starred values were filed as active, the others as inactive; x = no result given.
SMILES,core dimer inh,NS3 helicase inh,EBV gp42 block,GPR7 antag,ZTA DNA inh,EBNA-1 inhibitor
CC(N)=Nc1ccc([N+](=O)[O-])cc1,6,9,4,-1,20,0
O=C(Nc1ccccc1)C1Cc2ccccc2CN1C(=O)c1ccco1 (centres undefined),59*,3,-28,5,6,7
Cc1oc(-c2ccc(Cl)cc2)cc1-c1nn2c(-c3ccoc3C)nnc2s1,84*,42*,9,-3,10,23
O/N=C1\CCCc2ccccc21,-4,10,-8,-18,6,1
CN(Cc1ccccc1)S(=O)(=O)c1ccc(Cl)c(C(=O)NCc2ccncc2)c1,-7,x,x,x,-7,-1
Cc1[nH]c2ccccc2c1C(=O)CN1C(=O)NC2(CC(C)CC(C)(C)C2)C1=O (centres undefined),-1,-12,-17,19*,-3,-1
O=C(COc1ccc([N+](=O)[O-])cc1)N(Cc1ccccc1)Cc1ccccc1,11,-7,-11,31*,-6,-1
CCN(CC)CCOC(=O)c1cccc2c1-c1ccccc1C2O (centres undefined),-3,6,-9,-7,-8,-11
Cc1cc(C)c(S(=O)(=O)N(CC(=O)N2CCCC2)C2CCCCC2)c(C)c1,14,-2,1,16*,21,18
CCOC(=O)N1CCC2(CC1)C(C#N)=C(N)Oc1c2c(C)nn1-c1cccc(Cl)c1,-1,14,52*,7,0,4
COCCn1cnnc1SCC(=O)Nc1sc2c(c1C#N)CCC2,x,x,x,x,-1,x
CCOC(=O)C(NCc1ccco1)(NC(=O)c1ccc(OC)cc1)C(F)(F)F (centres undefined),-2,-3,118*,-16,4,0
CCc1c(O)cc(=O)n(-c2ccccc2)c1-c1ccccc1,55*,14,23,-3,-7,-1
CC(=O)Nc1ccc(NC2=Nc3ccccc3N3C2=Nc2c(c(C)nn2-c2ccccc2)C3c2ccccc2)cc1 (centres undefined),1,11,71*,-10,-13,-5
Cn1cc(C=O)c2ccccc21,1,7,7,-12,8,-8
CCOC(=O)c1sc(NC(=O)CN2CCN(c3ccccc3)CC2)nc1C,8,-14,x,-6,-1,-5
COc1ccc(NC(=S)N(CCc2c(C)[nH]c3ccc(C)cc23)Cc2ccco2)cc1,7,-22,-12,20*,-2,0
CCOC(=O)C1CCN(C(=O)Nc2ccc3nc(-c4ccco4)c(-c4ccco4)nc3c2)CC1,72*,6,50,-13,11,4
COc1ccc(CCNc2ncnc3c2oc2ccccc23)cc1OC,-2,-15,-22,37*,20,-5
CCn1c2ccccc2c2cc(CNCc3ccc(OC)cc3OC)ccc21,-3,-63,-12,29*,-4,1
CCCCCC#CCC#CCC#CCC#CCCCC(=O)O,54*,4,37,-6,19,6
CCOC(=O)C1CCN(C(=O)Nc2ccc3c(c2)nc(C)n3C)CC1,6,-6,-11,-4,-11,-6
CCCCc1ccc(NC(=O)CN2C(=O)C3CCCCC3C2=O)cc1 (centres undefined),-1,x,x,x,2,-1
CC(=O)NC1C(=O)N(CCc2ccccc2)c2ccc(Br)cc21 (centres undefined),x,-4,8,22,x,x
CCn1c2ccccc2c2cc(NC(=O)COC(=O)c3ccc(NC(=O)CC#N)cc3)ccc21,74*,x,x,x,6,16
SMILES,core dimer inh,NS3 helicase inh,EBV gp42 block,GPR7 antag,ZTA DNA inh,EBNA-1 inhibitor
CC(C)c1nc(SCC(=O)Nc2ccc(C(=O)O)cc2)c2c3c(sc2n1)CCCC3,4,-18,x,-4,3,6
COc1ccc(C(=O)O)cc1S(=O)(=O)NCc1ccccn1,-1,-3,x,-7,6,7
COc1ccc(CCC(=O)Nc2ccc(Cl)c(S(=O)(=O)N3CCCC3)c2)cc1,2,11,-16,21*,-5,-5
Cc1cc(=O)oc2c(CN3CCC(C)CC3)c(O)c(Cl)cc12,7,11,72*,-4,-2,-2
CSc1ncccc1C(=O)Nc1ccc(F)c(F)c1F,-2,-12,-12,15*,0,-1
O=C(CSc1ncc(-c2ccc(F)cc2)n1Cc1ccco1)Nc1ccc2c(c1)OCO2,0,-16,-12,29*,-11,2
Cc1cc(SCc2ccc(Cl)cc2)nc(=O)[nH]1,-2,14,x,0,-15,3
CCOC(=O)C1(Cc2ccccc2)CCN(Cc2cn(CC(=O)OC)c3ccccc23)CC1,-5,-49,-10,32*,-12,-4
CC1C2C(C)N(C)C(=O)N(C)C2N(C)C(=O)N1C (centres undefined),-1,2,65*,0,-7,4
COCCCNC(=O)CC1Oc2ccccc2NC1=O (centres undefined),-2,-4,3,-9,-2,7
O=c1nc2n(c3cccc(Cl)c13)CCCCC2,3,3,-12,-7,-3,-8
Cc1ccc2c(c1)c1c(n2CC(O)CNC(C)(C)C)CCCC1 (centres undefined),x,-38,4,21*,x,x
COc1ccc([N+](=O)[O-])c(S(=O)(=O)c2ccccc2)n1,0,-11,-10,20*,0,-12
COc1ccc(C(=O)CSc2nnc(CNC(=O)c3ccccc3)o2)cc1,1,3,x,-10,6,-3
CCOc1ccc(N(CC(=O)NCc2ccccc2C)S(C)(=O)=O)cc1,-10,-13,x,4,-1,2
O=C(Cc1ccccc1)N[C@@H](Cc1ccc(O)cc1)C(=O)O,x,x,-6,x,x,x
COc1ccc(C(=O)COC(=O)c2ccco2)cc1,4,12,-12,-6,9,-2
CC(C)CC(NC(=O)C1CCC(C)CC1)C(=O)Nc1ccc2c(c1)OCCO2 (centres undefined),-1,6,-12,8,3,10
CCN(CC)c1ccc(/C=c2\sc3nnc(-c4ccccc4Cl)n3c2=O)cc1,8,-5,193*,2,-3,7
